Common to all, as to format: functional
Test [1] deals with Rattus norvegicus. Briefly: Antihyperlipidemic activity in Triton-induced dyslipidemic Wistar rat model assessed as reduction in phospholipid level at 100 mg/kg, po. The arrangement: scale not given: the % may be the effect or the level left. In a few lines:
(§1)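 Male Wistar rats, 8−10 weeks, about 160 g, fed normal pellet diet. Triton X-100 given at 400 mg/kg ip; compound given orally in 1% gum acacia. Retro-orbital blood taken 18 h after Triton and serum separated at 1500g for 10 min. TG and cholesterol measured by kit. Mean % change versus dyslipidemic control, 5 animals.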

Test [2] concerns Rattus norvegicus. Description: Antihyperlipidemic activity in Triton-induced dyslipidemic Wistar rat model assessed as reduction in cholesterol level at 100 mg/kg, po. The arrangement: scale not given: the % may be the effect or the level left. The essentials:
as §1

Test [3] concerns Rattus norvegicus. Description: Antihyperlipidemic activity in Triton-induced dyslipidemic Wistar rat model assessed as reduction in triglyceride level at 100 mg/kg, po. Further details: scale not given: the % may be the effect or the level left. In a few lines:
as §1

Test [4] relates to Rattus norvegicus. Briefly: Antidiabetic activity in sucrose loaded Wistar rat model assessed as reduction in glucose levels at 100 mg/kg, po.
For test [5], the system named is Rattus norvegicus. Description: Antidiabetic activity in sucrose challenged streptozotocin-induced diabetic Sprague-Dawley rat model assessed as reduction in glucose levels at 100 mg/kg, po measured after 5 hrs. The arrangement: scale not given: the % may be the effect or the level left.
Test [6] deals with Rattus norvegicus. Briefly: Antidiabetic activity in sucrose challenged streptozotocin-induced diabetic Sprague-Dawley rat model assessed as reduction in glucose levels at 100 mg/kg, po measured after 24 hrs. The arrangement: scale not given: the % may be the effect or the level left.

Each structure is given as a SMILES string. The source made the active and inactive calls. No cut-off for these calls is given here.

Consider `COc1cc(OC)cc(-c2cc(=O)c3ccc(OCC(O)CNC(C)(C)C)cc3o2)c1` (stereo unspecified), for which the Activity is reported as 19% in the test on Rattus norvegicus [1]; 21% in the test with Rattus norvegicus [2]; 17% in the test on Rattus norvegicus [3]; 4.86% in the test with Rattus norvegicus [5]; 2.36% in the test on Rattus norvegicus [6]. In addition, the outcome with Rattus norvegicus [4] was inactive.
For `Cc1ccccc1COc1cc(OCc2ccccc2C)cc(-c2cc(=O)c3ccc(OCC(O)CNC(C)(C)C)cc3o2)c1` (stereo unspecified), the Activity with Rattus norvegicus [1] was 12.6%; in the test on Rattus norvegicus [2] it was 22.3%; in the test on Rattus norvegicus [3], 28.2%; in the test with Rattus norvegicus [4], 39.1%; with Rattus norvegicus [5], 23.2%; in the test on Rattus norvegicus [6] it was 17.2%.
As to `CC(C)(C)NCC(O)COc1ccc2c(=O)cc(-c3ccc(OCc4ccccc4)c(OCc4ccccc4)c3)oc2c1` (stereo unspecified), the Activity with Rattus norvegicus [1] is recorded as 12%; in the test on Rattus norvegicus [2] it was 23%; in the test on Rattus norvegicus [3], 16%; in the test with Rattus norvegicus [4], 15.9%; in the test on Rattus norvegicus [5], 11.8%; in the test on Rattus norvegicus [6], 0.89%.
Take `CC(C)(C)NCC(O)COc1ccc2c(=O)cc(-c3cc(OCc4cc(Cl)cc(Cl)c4)cc(OCc4cc(Cl)cc(Cl)c4)c3)oc2c1` (stereo unspecified): the Activity is recorded as 12.2% with Rattus norvegicus [1]; 8.93% in the test with Rattus norvegicus [2]; 11.3% in the test on Rattus norvegicus [3]; 25.9% in the test with Rattus norvegicus [4]; 14.2% in the test with Rattus norvegicus [5]. Also, the result with Rattus norvegicus [6] was inactive.
Take `CC(C)NCC(O)COc1ccc2c(=O)cc(-c3cc(OCc4cc(Cl)cc(Cl)c4)cc(OCc4cc(Cl)cc(Cl)c4)c3)oc2c1` (stereo unspecified): the Activity was found to be 11.8% with Rattus norvegicus [1]; 22.2% in the test with Rattus norvegicus [2]; 26% in the test on Rattus norvegicus [3]; 32.7% in the test with Rattus norvegicus [4]; 22.1% in the test with Rattus norvegicus [5]; 16.2% with Rattus norvegicus [6].
For `Cc1ccc(COc2cc(OCc3ccc(C)cc3)cc(-c3cc(=O)c4ccc(OCC(O)CNCc5ccccc5)cc4o3)c2)cc1` (stereo unspecified), the Activity came to 20.8% in the test with Rattus norvegicus [1]; 16.5% in the test on Rattus norvegicus [2]; 27.2% in the test with Rattus norvegicus [3]; 32% with Rattus norvegicus [4]; 26.2% in the test with Rattus norvegicus [5]; 17.9% in the test with Rattus norvegicus [6].
Regarding `CC(C)NCC(O)COc1ccc2c(=O)cc(-c3cc(OCc4ccccc4Cl)cc(OCc4ccccc4Cl)c3)oc2c1` (stereo unspecified), the Activity in the test on Rattus norvegicus [1] is 20.2%; in the test with Rattus norvegicus [2], 12.1%; with Rattus norvegicus [3], 30.2%; in the test on Rattus norvegicus [4] it was 12.6%; in the test with Rattus norvegicus [5], 6.83%. Besides, the result in the test on Rattus norvegicus [6] was inactive.
For `CC(C)NCC(O)COc1ccc2c(=O)cc(-c3cc(OCc4ccccc4)cc(OCc4ccccc4)c3)oc2c1` (stereo unspecified), the Activity turned out to be 8% in the test on Rattus norvegicus [1]; 13% with Rattus norvegicus [2]; 11% in the test on Rattus norvegicus [3]; 7.86% in the test on Rattus norvegicus [5]; 2.23% with Rattus norvegicus [6]. In addition, the result in the test with Rattus norvegicus [4] was inactive.
Regarding `CN(C)C(=N)NC(=N)N` [METFORMIN], the Activity in the test on Rattus norvegicus [1] was 6.2%; in the test on Rattus norvegicus [2], 4.2%; in the test with Rattus norvegicus [3], 5.9%; in the test with Rattus norvegicus [4], 22.1%; in the test with Rattus norvegicus [5] it was 24.3%; in the test with Rattus norvegicus [6] it was 19.4%.
Turning to `Cc1ccc(COc2cc(OCc3ccc(C)cc3)cc(-c3cc(=O)c4ccc(OCC(O)CNC(C)C)cc4o3)c2)cc1` (stereo unspecified), the Activity in the test on Rattus norvegicus [1] was 26.5%; with Rattus norvegicus [2], 20.3%; with Rattus norvegicus [3] it was 25.6%; in the test on Rattus norvegicus [4] it was 51.6%; in the test with Rattus norvegicus [5], 22.8%; in the test with Rattus norvegicus [6], 11.9%.
As for `Cc1ccc(COc2cc(OCc3ccc(C)cc3)cc(-c3cc(=O)c4ccc(OCC(O)CN(C(C)C)C(C)C)cc4o3)c2)cc1` (stereo unspecified), the Activity turned out to be 4.67% in the test on Rattus norvegicus [1]; 10.1% in the test with Rattus norvegicus [2]; 12.1% with Rattus norvegicus [3]; 15.7% in the test on Rattus norvegicus [4]; 12.2% in the test with Rattus norvegicus [5]. In the test on Rattus norvegicus [6], the result was inactive.

The values above are taken from ChEMBL document CHEMBL2169868, “Flavone-based novel antidiabetic and antidyslipidemic agents” (J Med Chem, 2012).
